The results in this text go back to ChEMBL document CHEMBL1154414, “In vitro and in vivo activities of T-705 against arenavirus and bunyavirus infections” (Antimicrob Agents Chemother, 2007).

Molecules are shown by their SMILES. The source made the active and inactive calls. The calls are words filed in the database; no cut-off is given here.

For test [1], the system named is Sandfly fever Naples virus. In words: Antiviral activity against Sandfly fever Naples virus assessed as reduction of 1 log10 unit viral titer yields after 3 to 5 days. Format: functional.
Test [2] deals with Punta Toro virus. Kind of test: Antiviral activity against 500 PFU Punta Toro virus Adames infected C57BL/6 mouse assessed as animals with detectable virus level in serum at 10 mg/kg, po twice daily administered 24 hrs post viral challenge measured on day 3 of viral infection. Format: functional. Put shortly:
(§1)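 T-705 was suspended in 0.4% carboxymethylcellulose and given by oral gavage twice daily. Mice were infected subcutaneously with PTV. Five mice per group (10 placebo) were sacrificed on day 3 or 4. Liver homogenate or serum was serially diluted onto triplicate LLC-MK2 monolayers, and CPE was read at 6–8 days. The detection limit was 2.8 log10 CCID50 per 0.1 g liver or 0.1 ml serum.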

Test [3] relates to Punta Toro virus. In words: Antiviral activity against 500 PFU Punta Toro virus Adames infected C57BL/6 mouse assessed as mean serum ALT levels at 25 mg/kg, po twice daily administered 4 hrs before viral challenge measured on day 4 of viral infection. It counts as functional. Put shortly:
(§2)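 C57BL/6 mice received subcutaneous PTV, then oral gavage twice daily for 5–7 days. T-705 was given in 0.4% CMC and ribavirin in saline. Five mice per group (10 placebo) were killed on day 3 or 4, and serum was collected. ALT activity was measured by kinetic assay. Three sham-infected mice set baselines.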

Test [4] relates to Punta Toro virus. In words: Antiviral activity against Punta Toro virus Adames infected Syrian golden hamster assessed as animals with detectable virus level in serum at 60 mg/kg, po twice daily administered 4 hrs before viral challenge measured on day 4 of viral infection. It counts as functional.
Test [5] concerns Punta Toro virus. In words: Antiviral activity against 500 PFU Punta Toro virus Adames infected C57BL/6 mouse assessed as mean serum ALT levels at 50 mg/kg, po twice daily administered 4 hrs before viral challenge measured on day 4 of viral infection. Format: functional. Put shortly: as §2
Test [6] relates to Punta Toro virus. In words: Antiviral activity against 500 PFU Punta Toro virus Adames infected C57BL/6 mouse assessed as mean viral titer per 0.1 mL of serum at 50 mg/kg, po twice daily administered 4 hrs before viral challenge measured on day 4 of viral infection. Format: functional. Put shortly: (§3)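 Mice were infected subcutaneously with PTV and dosed by oral gavage twice daily; 5 per group (10 placebo) were killed on day 3 or 4. Liver homogenate or serum was serially diluted onto triplicate LLC-MK2 monolayers, and CPE was read 6–8 days later. 50% endpoints gave log10 CCID50 per 0.1 g liver or 0.1 ml serum. Detection range was 2.8–9.5; undetectable samples were assigned <2.8.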

Test [7] concerns Punta Toro virus. Kind of test: Antiviral activity against 500 PFU Punta Toro virus Adames infected C57BL/6 mouse assessed as animals with detectable virus level in serum at 25 mg/kg, po twice daily administered 4 hrs before viral challenge measured on day 4 of viral infection. Format: functional. The procedure, abridged:
as §1

In test [8] the test system is Punta Toro virus. In words: Antiviral activity against 500 PFU Punta Toro virus Adames infected C57BL/6 mouse assessed as mean viral titer per 0.1 g of liver at 100 mg/kg, po administered 4 hrs before viral challenge measured on day 4 of viral infection. It counts as functional. Put shortly:
as §3

Test [9] has as its system Punta Toro virus. In words: Antiviral activity against 500 PFU Punta Toro virus Adames infected C57BL/6 mouse assessed as mean day of death at 200 mg/kg, po twice daily for 5 days administered 4 hrs before viral challenge. It counts as functional. The procedure, abridged: (§4)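 Groups of 15 mice (25–30 placebo) were inoculated subcutaneously with PTV. Drug in 0.4% carboxymethylcellulose was given by oral gavage twice daily.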

Test [10] concerns Punta Toro virus. Kind of test: Antiviral activity against 50 PFU Punta Toro virus Adames infected C57BL/6 mouse assessed as survival at 10 mg/kg, po twice daily for 5 days administered 24 hrs post viral challenge. Format: functional, organism-based. More on the design: dose 10 mg/kg. Put shortly: as §4
In test [11] the test system is Pichinde virus. In words: Antiviral activity against Pichinde virus An 4763 infected Syrian golden hamster assessed as mean serum ALT levels at 30 mg/kg, po twice daily for 7 days administered 4 hrs before viral-challenge measured on day 7 of viral infection. Format: functional.
Test [12] deals with Pichinde virus. Kind of test: Antiviral activity against Pichinde virus An 4763 assessed as reduction of 1 log10 unit viral titer yields after 7 to 8 days. It counts as functional.
Test [13] relates to Punta Toro virus. In words: Antiviral activity against Punta Toro virus Adames assessed as reduction of 1 log10 unit viral titer yields after 3 to 5 days. Format: functional.
In test [14] the test system is Punta Toro virus. Kind of test: Antiviral activity against 500 PFU Punta Toro virus Adames infected C57BL/6 mouse assessed as mean viral titer per 0.1 mL of serum at 100 mg/kg, po twice daily administered 4 hrs before viral challenge measured on day 4 of viral infection. It counts as functional. Put shortly:
as §3

Test [15] deals with Punta Toro virus. Kind of test: Antiviral activity against 500 PFU Punta Toro virus Adames infected C57BL/6 mouse assessed as animals with detectable virus level in liver at 200 mg/kg, po twice daily administered 4 hrs before viral challenge measured on day 4 of viral infection. It counts as functional. Put shortly:
as §1

The subject of test [16] is Punta Toro virus. Kind of test: Antiviral activity against 500 PFU Punta Toro virus Adames infected C57BL/6 mouse assessed as mean serum ALT levels at 100 mg/kg, po twice daily administered 4 hrs before viral challenge measured on day 4 of viral infection. Format: functional. The procedure, abridged:
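Subcutaneous PTV infection was followed by oral gavage twice daily with drug suspended in 0.4% CMC. Serum was collected from 5 sacrificed mice per group (10 placebo) on day 3 or 4. ALT activity was measured by kinetic assay, and sham-infected mice set the baselines.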

The subject of test [17] is Punta Toro virus. Kind of test: Antiviral activity against 500 PFU Punta Toro virus Adames infected C57BL/6 mouse assessed as animals with detectable virus level in serum at 50 mg/kg, po twice daily administered 4 hrs before viral challenge measured on day 4 of viral infection. It counts as functional. Put shortly:
as §1

For test [18], the system named is Punta Toro virus. Kind of test: Antiviral activity against Punta Toro virus Adames infected Syrian golden hamster assessed as animals with detectable virus level in liver at 60 mg/kg, po twice daily administered 4 hrs before viral challenge measured on day 4 of viral infection. It counts as functional.
Test [19] has as its system Punta Toro virus. In words: Antiviral activity against 5000 PFU Punta Toro virus Adames infected C57BL/6 mouse assessed as survival at 10 mg/kg, po twice daily for 5 days administered 24 hrs post viral challenge. It counts as functional. The procedure, abridged:
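PTV was inoculated subcutaneously into mice in groups of 15 (25–30 placebo). Dosing was by oral gavage twice daily for 5–7 days, with T-705 suspended in 0.4% CMC and ribavirin in saline. Remaining animals were observed 21–28 days for survival and day of death. Test doses had first been checked for tolerance in uninfected animals.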

In test [20] the test system is Pichinde virus. Kind of test: Antiviral activity against Pichinde virus An 4763 infected Syrian golden hamster assessed as mean viral titer per 0.1 g of liver at 15 mg/kg, po twice daily for 7 days administered 4 hrs before viral-challenge measured on day 7 of viral infection. It counts as functional.
Test [21] concerns Pichinde virus. In words: Antiviral activity against Pichinde virus An 4763 infected Syrian golden hamster assessed as mean serum ALT levels at 60 mg/kg, po twice daily for 7 days administered 4 hrs before viral-challenge measured on day 7 of viral infection. Format: functional.
In test [22] the test system is Punta Toro virus. In words: Antiviral activity against 500 PFU Punta Toro virus Adames infected C57BL/6 mouse assessed as animals with detectable virus level in liver at 30 mg/kg, po twice daily administered 4 hrs before viral challenge measured on day 3 of viral infection. It counts as functional. The procedure, abridged:
as §1

Another test concerns La Crosse virus. Kind of test: Antiviral activity against La Crosse virus assessed as reduction of 1 log10 unit viral titer yields after 3 to 5 days. It counts as functional.
The test system of test [23] is Punta Toro virus. Kind of test: Antiviral activity against 500 PFU Punta Toro virus Adames infected C57BL/6 mouse assessed as mean day of death at 10 mg/kg, po twice daily for 5 days administered 4 hrs before viral challenge. It counts as functional. Put shortly: as §4
Test [24] relates to Punta Toro virus. Kind of test: Antiviral activity against 500 PFU Punta Toro virus Adames infected C57BL/6 mouse assessed as mean serum ALT levels at 75 mg/kg, po twice daily administered 4 hrs before viral challenge measured on day 4 of viral infection. It counts as functional. The procedure, abridged: as §2

On to `NC(=O)c1nc(F)cnc1O` [FAVIPIRAVIR], for which the EC90 (as a rule, the concentration at which the effect reaches the 90% level) in [1] came out at 3 µM; in the test with Pichinde virus [12] it was 19 µM; with Punta Toro virus [13], 20 µM; in the test with La Crosse virus, 7 µM. For the same compound, the Activity was 100% in the test on Punta Toro virus [2]; 69 IU/L in the test on Punta Toro virus [3]; 20% with Punta Toro virus [4]; 41 IU/L in the test with Punta Toro virus [5]; 20% in the test on Punta Toro virus [7]; 8 days with Punta Toro virus [9]. The Activity in the test with Pichinde virus [11] worked out at 378 IU/L; with Punta Toro virus [15], 0%; in the test on Punta Toro virus [16], 33 IU/L; in the test on Punta Toro virus [17] it was 10%; with Punta Toro virus [18], 20%; in the test on Pichinde virus [21], 23 IU/L. Besides, the figures for the Activity in the test with Punta Toro virus [22] and in the test on Punta Toro virus [23] were 0% and 5 days, respectively. The log10CCID50 is less than 3.1 in the test on Punta Toro virus [6], less than 2.8 with Punta Toro virus [8], less than 2.8 with Punta Toro virus [14] and 7.7 in the test on Pichinde virus [20]. The result with Punta Toro virus [10] was inactive. In the test on Punta Toro virus [19], the survival at 10 mg/kg stood at 40%.
`NC(=O)c1ncn([C@@H]2O[C@H](CO)[C@@H](O)[C@H]2O)n1` [RIBAVIRIN]: in the test with Punta Toro virus [24], the Activity turned out to be 38 IU/L.
